One compound from ChEMBL document CHEMBL4376838, “Discovery of Novel Celastrol Derivatives as Hsp90-Cdc37 Interaction Disruptors with Antitumor Activity” (J Med Chem, 2019) can be followed below.

Activity calls are given as the source filed them. The rule behind the calls is not given here.

As usually defined, the IC50 is the concentration needed to halve the response being measured.

The subject of one experiment is HOS. Nature of the experiment: Antiproliferative activity against human HOS cells assessed as inhibition of cell growth incubated for 48 hrs by MTT assay. It is filed as functional, cell-based. The gist of the method: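 MTT read-out. Cells seeded at 5.0 × 10⁴ cells/ml and cultured 24 h, then exposed to the drug over a range of concentrations for 48 h, with matching DMSO as control. MTT (5 mg/ml) added for 4 h, supernatant removed, formazan dissolved in DMSO, OD read at 570 nm. Run in triplicate, mean ± SD (n = 3).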
In general terms: Formazan colour is commonly taken as a measure of viable cells.

Experiment [1] addresses T1, Hsp90 co-chaperone Cdc37 (Homo sapiens) (UniProt Q16543).
T1 sequence (whole entry): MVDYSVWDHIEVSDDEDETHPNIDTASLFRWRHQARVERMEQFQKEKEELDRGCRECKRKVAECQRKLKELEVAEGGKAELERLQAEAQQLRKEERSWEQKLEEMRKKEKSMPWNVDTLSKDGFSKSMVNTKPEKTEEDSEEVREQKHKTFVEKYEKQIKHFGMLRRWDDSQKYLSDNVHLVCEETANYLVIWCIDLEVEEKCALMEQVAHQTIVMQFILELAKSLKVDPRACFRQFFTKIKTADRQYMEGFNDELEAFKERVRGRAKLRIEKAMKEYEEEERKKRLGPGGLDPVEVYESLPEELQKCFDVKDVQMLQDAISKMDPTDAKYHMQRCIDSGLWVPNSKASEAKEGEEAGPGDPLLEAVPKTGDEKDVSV
Kind of experiment: Inhibition of Cdc37 in human A549 cells assessed as disruption of HSP90 alpha-Cdc37 interaction by measuring decrease in Cdc37 protein level at 5 uM incubated for 6 hrs by immunoprecipitation based immunoblot analysis. The format is cell-based. The method in brief: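 A549 cells (5×10^5 per 6 cm dish) were grown 24 h, then treated with 5 μM compound or DMSO for 6 h. Lysates were immunoprecipitated with Hsp90α antibody, and co-precipitated Cdc37 and Hsp90 were detected by Western blot. Mean ± SD, n = 3.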

The target in experiment [2] is T1, Hsp90 co-chaperone Cdc37 (Homo sapiens). Kind of experiment: Binding affinity to Cdc37 in human A549 cells assessed as inhibition of HSP90-Cdc37 interaction by measuring decrease in Akt phosphorylation level at 5 uM incubated for 12 hrs by Western blot analysis. The format is cell-based. The method in brief:
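A549 cells seeded 5×10^5 per 6 cm dish, grown 12 h, then exposed to compound or DMSO for 12 h. Lysates adjusted to 3 mg/ml protein (BCA), run on 10% SDS-PAGE, immunoblotted for p-Akt and Cdk4. Band levels quantified against Hsp90 loading control. Three separate experiments, mean ± SD.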
A general note: Immunoblotting shows a protein as a band on a membrane.

In experiment [3] the target is Heat shock protein HSP 90-alpha (Homo sapiens) (UniProt P07900). Nature of the experiment: Binding affinity to full length Hsp90alpha (unknown origin) assessed as reduction in absorption at 440 nm reaching equilibrium within 5 mins at 100 uM by UV absorption analysis. To be noted: in the assay text read “within 15 mins” for “within 5 mins”. The method in brief: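 Compound (100 μM) mixed with GSH (100 μM), Cdc37 (1.5 μM) or Hsp90 (1.5 μM) in PBS containing 1% DMSO, incubated at 37 °C for 0, 5, 15 and 30 min. UV spectra scanned 200-500 nm, with absorbance at 440 nm compared against the 0 min value (A/A0). Mean ± SD, n = 3.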

Experiment [4] concerns A549. Kind of experiment: Induction of morphological apoptosis in human A549 cells assessed as increase in cells with chromatin condensation at 0.3 to 1.2 uM incubated for 48 hrs by Hoechst 33342 and PI staining based fluorescence microscopic method. It is filed as functional, cell-based. The method in brief:
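A549 cells (4×10^5 per 6 cm dish) were grown 24 h, then exposed to compound at the indicated concentrations or DMSO for 48 h. After PBS washes, cells were stained with Hoechst 33342 (10 µg/ml) plus PI for 5 min at room temperature in the dark and imaged by fluorescence microscopy for nuclear morphology.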

For experiment [5], the system named is A549. Nature of the experiment: Induction of apoptosis in human A549 cells assessed as early apoptotic cells at 0.3 uM incubated for 48 hrs by Annexin V-FITC and PI staining based flow cytometric analysis (reference value: 0.5%). The format is functional.
The test system of experiment [6] is A549. Kind of experiment: Induction of apoptosis in human A549 cells assessed as necrotic cells at 0.3 uM incubated for 48 hrs by Annexin V-FITC and PI staining based flow cytometric analysis (reference value: 1.0%). It is filed as functional. (Flow cytometry measures light scatter and fluorescence of single cells or particles in a stream.)
Experiment [7] concerns A549. Nature of the experiment: Induction of apoptosis in human A549 cells assessed as early apoptotic cells at 0.6 uM incubated for 48 hrs by Annexin V-FITC and PI staining based flow cytometric analysis (reference value: 0.5%). It is filed as functional.
Experiment [8] deals with A549. Nature of the experiment: Induction of apoptosis in human A549 cells assessed as necrotic cells at 0.6 uM incubated for 48 hrs by Annexin V-FITC and PI staining based flow cytometric analysis (reference value: 1.0%). The format is functional.
Experiment [9] concerns A549. Nature of the experiment: Induction of apoptosis in human A549 cells assessed as viable cells at 1.2 uM incubated for 48 hrs by Annexin V-FITC and PI staining based flow cytometric analysis (reference value: 95.5%). It is filed as functional. The settings on record: A549, 48 h, read-out: Activity. The gist of the method: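 A549 cells (4×10^5 per 6 cm dish) cultured 24 h, then treated 48 h with compound or DMSO. Cells gently harvested, washed twice in cold PBS, resuspended in binding buffer with Annexin V and PI, stained 15 min at room temperature in the dark, analysed by flow cytometry. Mean ± SD, n = 3.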

Experiment [10] relates to A549. Nature of the experiment: Induction of apoptosis in human A549 cells assessed as increase in late apoptotic cells incubated for 48 hrs by Annexin V-FITC and PI staining based flow cytometric analysis. The format is functional, cell-based.
Experiment [11] has as its system A549. Kind of experiment: Induction of cell cycle arrest in human A549 cells assessed as accumulation at G2 phase at 0.2 uM incubated for 24 hrs by PI staining based flow cytometric analysis (reference value: 19.37%). It is filed as functional. The gist of the method:
(§1)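 A549 cells (4×10^5 per 6 cm dish) were grown 24 h, then exposed to compound (0.2, 0.4, 0.8 μM) or DMSO for 24 h. Cells fixed in 75% ethanol at −20 °C for at least 12 h, treated with RNase A at 37 °C for 30 min, then stained with PI for 15 min in the dark. Analysed by flow cytometry, mean ± SD, n = 3.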

Experiment [12] has as its system A549. Kind of experiment: Induction of cell cycle arrest in human A549 cells assessed as accumulation at S phase at 0.4 uM incubated for 24 hrs by PI staining based flow cytometric analysis (reference value: 27.59%). It is filed as functional. The method in brief: as §1
The subject of experiment [13] is A549. Nature of the experiment: Induction of cell cycle arrest in human A549 cells assessed as accumulation at G2 phase at 0.4 uM incubated for 24 hrs by PI staining based flow cytometric analysis (reference value: 19.37%). It is filed as functional. The gist of the method: as §1
The test system of experiment [14] is A549. Kind of experiment: Induction of cell cycle arrest in human A549 cells assessed as accumulation at G1 phase at 0.8 uM incubated for 24 hrs by PI staining based flow cytometric analysis (reference value: 60.14%). It is filed as functional. The method in brief:
as §1

The subject of experiment [15] is A549. Kind of experiment: Induction of mitochondrial membrane potential loss in human A549 cells assessed as cells with depolarized mitochondria by measuring increase in J-monomer green fluorescence intensity at 0.8 uM incubated for 24 hrs by JC1 staining based fluorescence microscopic method (reference value: 1.5%). It is filed as functional.
For experiment [16], the system named is A549. Nature of the experiment: Induction of mitochondrial membrane potential loss in human A549 cells assessed as cells with hyperpolarized mitochondria by measuring decrease in J-aggregates red fluorescence intensity at 0.8 uM incubated for 24 hrs by JC1 staining based fluorescence microscopic method (reference value: 98.4%). The format is functional. Further details: scale not given: the % may be the effect or the level left.

In the case of `CC1=C(O)C(=O)C=C2C1=CC=C1[C@@]2(C)CC[C@@]2(C)[C@@H]3C[C@](C)(C(=O)OCCCOC(=O)/C=C(\C#N)c4ccc(F)cc4)CC[C@]3(C)CC[C@]12C`, in the experiment with HOS, the concentration for half-maximal inhibition (IC50) is 900 nM. Also, the inhibition result in experiment [1] and in [2] was “Active” throughout. The outcome (in experiment [3]; in the experiment on A549 [4]) was Active. Also, the Activity with A549 [5] was 2.2%; in the experiment on A549 [6] it was 3.3%; with A549 [7], 5.9%; in the experiment on A549 [8], 6%; with A549 [10], “Dose-dependent effect”; in the experiment on A549 [11], 16.78%. For the same compound, the Activity was 23.34% in the experiment on A549 [12]; 16% in the experiment with A549 [13]; 70.49% in the experiment on A549 [14]; 26.2% in the experiment on A549 [15]; 72.8% with A549 [16]. Further, in the experiment with A549 [9], the viability at 1.2 µM came out at 59.2%.
